# A selection: hits, their analogues and other compounds. The true share with any hit is near 1.1%.
# C-LANA FP – KSHV C-LANA DNA binding inhibition; MBP-C-LANA/FAM-LBS DNA binding, fluorescence polarization; inhibition, % at 9 µM; 0.078% of 340,000 active;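 active means highest replicate inhibition at or above 60% at 9 µM, even if other replicates fall short; inactive means all replicates below 60% inhibition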;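 further: 0% = neutral control wells and 100% = 4 µM acridine orange control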
# Keap1 Nrf2 FP – inhibitors of human Keap1-Nrf2 protein-protein interaction | AID 504523 | Keap1 Kelch-Nrf2 peptide fluorescence polarization, 1536-well | 0.15% of 340,000 active | Q14145 | inhibition, % at 9.4 µM; in the data active means inhibition above about 12%; inconclusive means no clear call, values can overlap the other calls; inactive means below about 7.3%;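 further: human Keap1 Kelch domain with fluorescein labeled Nrf2 9mer peptide probe; 0% = neutral control wells and 100% = peptide positive control; higher means more block of Keap1 binding to Nrf2 peptide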
# Target sequence (Q14145 whole entry, looked up, the tested form may be a part): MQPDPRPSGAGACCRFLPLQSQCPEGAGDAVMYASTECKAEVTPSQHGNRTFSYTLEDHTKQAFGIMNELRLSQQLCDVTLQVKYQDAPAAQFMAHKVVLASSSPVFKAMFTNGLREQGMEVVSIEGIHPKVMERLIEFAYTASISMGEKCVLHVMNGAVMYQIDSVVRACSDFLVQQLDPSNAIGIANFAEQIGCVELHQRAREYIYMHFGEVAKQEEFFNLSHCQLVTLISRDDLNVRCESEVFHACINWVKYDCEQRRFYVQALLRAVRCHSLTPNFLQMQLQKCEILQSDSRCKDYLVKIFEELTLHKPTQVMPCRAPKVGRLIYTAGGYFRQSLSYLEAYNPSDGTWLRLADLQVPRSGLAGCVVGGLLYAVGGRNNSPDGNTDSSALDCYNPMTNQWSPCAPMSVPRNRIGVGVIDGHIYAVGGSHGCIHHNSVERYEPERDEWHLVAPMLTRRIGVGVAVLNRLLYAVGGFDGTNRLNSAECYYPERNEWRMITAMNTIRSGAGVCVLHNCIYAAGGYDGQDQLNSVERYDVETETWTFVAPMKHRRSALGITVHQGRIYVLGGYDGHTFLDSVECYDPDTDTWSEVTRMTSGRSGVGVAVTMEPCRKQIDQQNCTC
# CAL PDZ FP-1 – inhibitors of human CAL PDZ peptide binding; Q9HD26; purified CAL PDZ, TMR-peptide fluorescence polarization, 1 h; inhibition, % at 24.9 µM; 0.92% of 300,000 active; AID 602252;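 active means mean inhibition of at least 30% with at least half of replicates also reaching 30%; inconclusive means no clear call, values can overlap the other calls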;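 further: 0% = DMSO neutral control and 100% = excess unlabeled competitor peptide PRC23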
# miR-122 sensor – blocks miR-122 activity in Huh7 sensor cells. Huh7 miR-122 Renilla luciferase sensor, 48 h; neutral wells = 0, positive control = 100. activation (reporter increase), % at 12.5 µM. 0.3% of 340,000 active. AID 602342;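 active means mean replicate activation score at least 90 and every replicate individually at or above 90; inconclusive means only one of the two criteria met; inactive means neither criterion met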;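 further: higher luciferase means less miR-122 activity so hits act as miR-122 inhibitors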
# CAL PDZ FP-2 – blocks peptide binding to human CAL PDZ domain; AID 504414; purified CAL PDZ, TMR-peptide fluorescence polarization, 1 h; inhibition, % at 20 µM; 0.02% of 330,000 active; Q9HD26;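 active means highest replicate inhibition of at least 40%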;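 further: plate controls were DMSO neutral control wells for no effect and unlabeled competitor peptide control wells for full effect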
#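 Read-out basis: mP drop reported as inhibition | Assay system: Tagged CAL PDZ protein CerCALP, purified | Benchmarks: Unlabelled peptide for full inhibition, DMSO wells as neutral | Schedule: 1 h incubation at room temperature before polarization reading | Buffer or medium: Sodium phosphate/NaCl buffer pH 7.4 with TCEP, IgG, Thesit | Doses: Single point, 20 µM | Measured by: Fluorescence polarization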
# The depositor's hits bear a star; ? = inconclusive; . = not tested or not shown; + = active, no number; [ ] = another dose, or the depositor's remark.
SMILES,C-LANA FP,Keap1 Nrf2 FP,CAL PDZ FP-1,miR-122 sensor,CAL PDZ FP-2
C[C@@H]1CCCCO[C@@H](CN(C)C(=O)C2CCCCC2)[C@@H](C)CN([C@H](C)CO)C(=O)c2cc(NC(=O)CCCN(C)C)ccc2O1,.,.,.,-1[16.7 µM],.
COC(=O)c1ccc(CN2C(=O)c3ccccc3C2=O)cc1,-1,2,3,-4,-1
CO[C@H]1CN(C)C(=O)c2ccc(NS(=O)(=O)c3ccccc3Cl)cc2OC[C@@H](C)NC[C@H]1C,.,.,.,0[16.7 µM],.
CCn1c(SCC(=O)N2CCCC(C)C2)nc2c1c(=O)n(C)c(=O)n2C (configuration not stated),0,0,+,.,-1
COc1ccc(NC(=O)Nc2c[nH]c(=O)[nH]c2=O)cc1,-3,-2,59*,-1,-1
CCNC(=O)C[C@@H]1CC[C@H]2[C@@H](COc3ccc(NC(=O)c4cccc(C(F)(F)F)c4)cc3C(=O)N2C)O1,.,.,.,-17[16.7 µM],.
O=C(Nc1ccccc1F)N1C[C@H]2[C@@H](c3ccccc31)[C@@H](CO)N2C(=O)c1ccc(F)cc1,.,.,.,240*[16.7 µM],.
C[C@H]1CN([C@@H](C)CO)C(=O)CCCn2nncc2CO[C@@H]1CN(C)S(C)(=O)=O,.,.,.,-1[16.7 µM],.
COc1ccc(-c2cccc(NS(=O)(=O)c3cc([N+](=O)[O-])ccc3C)c2)nn1,0,-4,2,135*,0
COC(=O)C[C@@H]1C[C@H]2c3cc(NC(=O)NC4CCCC4)ccc3O[C@H]2[C@@H](CO)O1,.,.,.,1[16.7 µM],.
COc1ccc(NC2CCCN(C(=O)CCc3ccccc3F)C2)cc1 (configuration not stated),-1,-6,78*,3,0
Cc1ccc(S(=O)(=O)N2CCOC2CNC(=O)C(=O)NCCCc2ccccc2)cc1 (configuration not stated),-1,-5,-2,-10,0
CN(CCO)c1nc(N)c2c(N)nc3c(c2c1C#N)CC(=O)N3Cc1cccs1,-1,-3,123*,-3,0
O=C(NCc1ccccc1)c1ncn[nH]1,1,0,112*,12,0
O=C(Nc1nc2c(Br)cc(Br)cc2c(=O)s1)C1CCC1,1,-1,37*,.,-1
CC(C)c1ccc(S(=O)(=O)N2CCN(C(=O)c3cccc(F)c3)CC2)cc1,-1,-2,46*,-3,1
c1ccc2c(c1)sc1nnnn12,-1,0,1,2,-3
O=C1CCNc2ccc(-c3ccccc3)cc21,84*,24*,0,.,-2
CCCNC(=O)Nc1ccc2c(c1)C(=O)N(C)[C@H]1CC[C@H](CC(=O)NC)O[C@H]1CO2,.,.,.,-27[16.7 µM],.
CCc1cccc(CC)c1NC(=O)COC(=O)C1(c2ccc(Cl)cc2)CCCC1,0,5,.,113*,0
CCOc1cc(N2CCOCC2)c(OCC)cc1NC(=O)COC(=O)c1cc(C)cc(C)c1,3,0,-6,.,0
C[C@@H]1CCCCO[C@H](CN(C)C(=O)C2CCCCC2)[C@H](C)CN([C@@H](C)CO)C(=O)c2cc(NC(=O)CCC(F)(F)F)ccc2O1,.,.,.,-5[16.7 µM],.
C[C@@H]1CN([C@@H](C)CO)C(=O)c2cc(-c3ccncc3)cnc2O[C@H]1CN(C)S(=O)(=O)c1ccc(F)cc1,.,.,.,-6[16.7 µM],.
CCC(=O)N1CCCc2cc(S(=O)(=O)N3CCN(C4CCCCC4)CC3)ccc21,1,1,42*,-6,.
COc1ccc(NC(=O)Nc2ccc3c(c2)C(=O)N([C@H](C)CO)C[C@@H](C)[C@@H](CN(C)S(=O)(=O)c2ccc(OC)cc2)O3)cc1,.,.,.,101*[16.7 µM],.
SMILES,C-LANA FP,Keap1 Nrf2 FP,CAL PDZ FP-1,miR-122 sensor,CAL PDZ FP-2
Cc1nc2oc3c(NCC4CCCO4)ncnc3c2c2c1COC(C)(C)C2 (configuration not stated),0,-1,0,-3,1
CC(C)CC#Cc1cnc2c(c1)C(=O)N([C@H](C)CO)C[C@@H](C)[C@H](CN(C)S(=O)(=O)c1cccs1)O2,.,.,.,6[16.7 µM],.
CC(=O)OC1COC(n2c(O)c(N=NC(N)=S)c3ccccc32)C(OC(C)=O)C1OC(C)=O (configuration not stated),2,3,38*,-11,-1
C[C@@H]1CCCCO[C@H](CN(C)C(=O)Cc2ccccc2)[C@@H](C)CN([C@@H](C)CO)C(=O)c2cc(NC(=O)C3CCCCC3)ccc2O1,.,.,.,6[16.7 µM],.
O=C(Nc1ccnn1C1CCN(C2CCC2)CC1)c1ccccc1Cl,0,0,17,12,0
O=C(Cc1ccc(Br)cc1)OCC(=O)c1ccc[nH]1,0,-1,44*,-5,0
O=C1CCCC2=C1C(c1ccc3c(c1)OCO3)c1c([nH]n(-c3ccccc3)c1=O)N2 (configuration not stated),0,-2,.,191*,0
Cc1cc(C(=O)N2CCCC(N3CCN(c4cccc(Cl)c4)CC3)C2)n(C)n1 (configuration not stated),1,-6,-2,-3,0
Cc1ccnc(NC(=O)c2ccc(COc3c(F)c(F)cc(F)c3F)o2)c1,0,-2,.,-2,-1
C[C@H](CO)N1C[C@H](C)[C@@H](CN(C)S(=O)(=O)c2cn(C)cn2)OCCCC[C@H](C)Oc2ccc(NC(=O)NC3CCCCC3)cc2C1=O,.,.,.,0[16.7 µM],.
CC/C(=N\NC(=O)c1ccncc1)C12CC3CC(CC(C3)C1)C2,2,-4,0,2,-1
CCOC(=O)C1(CCOc2ccccc2)CCN(Cc2ccc(C)o2)CC1,0,-8,53*,.,-1
CCSc1ccccc1C(=O)NCCCn1ccnc1,0,-10,-3,-6,-1
C[C@H](CO)N1C[C@H](C)[C@@H](CN(C)Cc2ccc(C(=O)O)cc2)Oc2ccc(NC(=O)C3CC3)cc2CC1=O,.,.,.,-3[16.7 µM],.
O=C(C1CC1)N1[C@H](CO)[C@H]2c3ccccc3NC[C@H]21,.,.,.,20[16.7 µM],.
Cc1cccc(NC(=O)CN2C(=O)N/C(=C/c3cc(C)n(-c4cccnc4)c3C)C2=O)c1,0,-5,74*,.,0
C[C@@H]1CN([C@H](C)CO)C(=O)Cc2cc(N(C)C)ccc2O[C@@H]1CN(C)Cc1ccc(C(=O)Nc2ccccc2N)cc1,.,.,.,130*[16.7 µM],.
CCCCN(C(=O)c1c(CC)noc1C)c1c(N)n(CC(C)C)c(=O)[nH]c1=O,-2,-6,2,-6,0
COc1ccccc1-c1ccc([C@H]2[C@@H](CO)N3CCCCN(C(=O)NC4CCCC4)C[C@@H]23)cc1,.,.,.,-5[16.7 µM],.
CCOc1ccccc1NC(=O)Cn1nnc(C(=O)NCc2ccco2)c1N,-1,0,7,136*,-2
O=C(OCC(=O)N1CCC(Cc2ccccc2)CC1)c1ccccc1,1,-3,31*,.,-2
C[C@H]1CN([C@@H](C)CO)C(=O)c2cc(NS(=O)(=O)c3cn(C)cn3)ccc2O[C@@H]1CN(C)S(C)(=O)=O,.,.,.,1[16.7 µM],.
CN(CC(=O)NCC(=O)Nc1ccc(F)cc1)CC(=O)Nc1ccc(Cl)c(C(F)(F)F)c1,0,-3,47*,2,-1
COc1ccccc1NC(=O)Cn1c([N+](=O)[O-])cnc1C,5,-3,64*,1,-4
CCOc1ccc(CN2CCN(Cc3cccn3-c3cccnc3)CC2CCO)cc1 (configuration not stated),0,-3,78*,.,-1
COc1ccc(C)cc1C(=O)C1CC(C(=O)O)C(C)(C)C1C (configuration not stated),1,-2,-2,-23,0
O=C(NCc1ccco1)C1CCCN1C(=O)Nc1ccccc1 (configuration not stated),-1,-1,-2,2,0
